Data reported in ChEMBL document CHEMBL5715960, “Epigenetic Co-Deregulation of EZH2/TET1 is a Senescence-Countering, Actionable Vulnerability in Triple-Negative Breast Cancer” (Theranostics, 2019).
The source made the active and inactive calls.

Columns and labels:
[1] = test system: MDA-MB-453; test: Antiproliferative activity in human MDA-MB-453 cells assessed as increase in SA-beta-gal positive cells at 2 uM for 5 days by SA-beta-gal staining analysis; type: functional, cell-based; conditions: time 5.0 day
Procedure, shortened: (§1)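 GSK343 2 µM or DMSO for 5 days, then chromogenic SA-β-gal staining and counting of positive cells. Triplicate; mean ± SD.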

[2] = test system: MDA-MB-361; test: Cytotoxicity against human MDA-MB-361 cells assessed as increase in cell death at 10 uM for 2 days by Guava viacount assay; type: toxicity, cell-based; conditions: mda-mb-361, 48 h, time 2 day
Procedure, shortened: (§2)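 Cells plated at 2 × 10^4 (24-well) or 1 × 10^5 (12-well), exposed to a range of GSK343 concentrations for 2 days against DMSO solvent control; cell number and viability read by Guava ViaCount flow cytometry, relative to DMSO. Triplicate; mean ± SD.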

[3] = test system: BT-474; test: Cytotoxicity against human BT-474 cells assessed as increase in cell death at 10 uM for 2 days by Guava viacount assay; type: toxicity, cell-based; conditions: bt-474, 48 h, time 2 day; procedure, shortened: as §2
[4] = test system: MDA-MB-231; test: In vivo activation of TET1 in Crl:NU-Foxn1-nu/nu mouse xenografted with human MDA-MB-231 cells at 5 mg/kg, ip in presence of adriamycin treated for 21 days; type: functional, organism-based; conditions: time 21.0 day
[5] = test system: MDA-MB-231; test: Antiproliferative activity against human MDA-MB-231 cells assessed as increase in cell death at 10 uM for 2 days by Guava viacount assay; type: functional, cell-based; conditions: time 2.0 day; procedure, shortened: as §2
[6] = test system: BT-474; test: Effect on human BT-474 cells assessed as increase in TET2 transcription by qRT-PCR analysis; type: functional, cell-based
Procedure, shortened: (§3)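 qRT-PCR of TET1, TET2 and TET3 transcripts in breast cancer cells exposed to GSK343 (2 µM unless otherwise indicated), shown relative to DMSO-treated cells. Mean ± SD, triplicate unless stated.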

[7] = test system: MDA-MB-231; test: Downregulation of E2F1 in human MDA-MB-231 cells at 2 uM for 2 days by immunoblot analysis; type: functional, cell-based; conditions: time 2.0 day
[8] = test system: MDA-MB-231; test: Antiproliferative activity in human MDA-MB-231 cells assessed as increase in C12FDG based fluorescent SA-beta-gal positive cells at 2 uM in presence of adriamycin by FACS analysis; type: functional, cell-based
Procedure, shortened: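 Cells given 0.005 µg/ml adriamycin with or without 2 µM GSK343, or DMSO; SA-β-gal activity detected with C12FDG fluorescent substrate by flow cytometry, reported as percent positive cells. Mean ± SD.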

[9] = test system: MDA-MB-436; test: Upregulation of CDKN1A gene in human MDA-MB-436 cells at 2 uM by qRT-PCR analysis; type: functional, cell-based
Procedure, shortened: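 Relative transcript levels measured by qRT-PCR in cells treated with 2 µM inhibitor, normalised to DMSO-treated control cells. Triplicate experiments unless stated otherwise; mean ± SD reported; unpaired two-tailed Student's t-test at p < 0.05.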

[10] = test system: MDA-MB-231; test: Antiproliferative activity against human MDA-MB-231 cells assessed as downregulation of cyclin A by immunoblot analysis; type: functional, cell-based
Procedure, shortened: (§4)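 Cells exposed to GSK343 at 2 µM (standard level unless stated otherwise), lysed and immunoblotted; α-tubulin and total H3 as loading controls.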

[11] = test system: MDA-MB-231; test: Effect on human MDA-MB-231 cells assessed as increase in TET1 mRNA level by qRT-PCR analysis
[12] = test system: MDA-MB-231; test: Effect on human MDA-MB-231 cells assessed as increase in TET1 level at 2 uM in presence of adriamycin by immunoblot analysis; type: functional, cell-based
Procedure, shortened: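 Immunoblot of MDA-MB-231 and MCF7 lysates after 0.005 µg/ml adriamycin with or without 2 µM GSK343, or DMSO. α-Tubulin and total H3 used as loading controls.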

[13] = test system: MDA-MB-231; test: In vivo activation of p53 expression in Crl:NU-Foxn1-nu/nu mouse xenografted with human MDA-MB-231 cells at 5 mg/kg, ip in presence of adriamycin treated for 21 days; type: functional, organism-based; conditions: time 21.0 day
[14] = test system: MDA-MB-231; test: Downregulation of EZH2 protein expression in human MDA-MB-231 cells at 2 uM for 2 days by immunoblot analysis; type: functional, cell-based; conditions: time 2.0 day
[15] = test system: MDA-MB-436; test: Antiproliferative activity against human MDA-MB-436 cells assessed as increase in global H3K9me3 expression level by immunoblot analysis; type: functional, cell-based; procedure, shortened: as §4
[16] = test system: MDA-MB-231; test: Induction of apoptosis in human MDA-MB-231 cells xenografted in Crl:NU-Foxn1-nu/nu mouse assessed as apoptotic cells in tumor administered at 5 mg/kg, ip in presence of adriamycin treated for 21 days by TUNEL staining analysis; type: functional, organism-based; conditions: time 21.0 day
Procedure, shortened: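 TUNEL staining of xenograft tumor sections. Dosing started when tumors reached about 50 mm3: twice-weekly intraperitoneal GSK343 5 mg/kg, adriamycin 1 mg/kg, the combination, or DMSO solvent control, for 21 days.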

[17] = test system: MCF7; test: Induction of cell cycle arrest in human MCF7 cells assessed as accumulation of cells at S phase measured at 2 uM by BrdU/PI staining based flow cytometric analysis (reference value: 27.7%); type: functional
[18] = test system: MDA-MB-231; test: Effect on human MDA-MB-231 cells expressing shTET1 assessed as increase in p21 cascade by immunoblot analysis; type: functional, cell-based
[19] = test system: MDA-MB-231; test: Induction of cell cycle arrest in human MDA-MB-231 cells assessed as accumulation of cells at S phase measured at 2 uM by BrdU/PI staining based flow cytometric analysis (reference value: 44.6%); type: functional
[20] = test system: MDA-MB-436; test: Effect on human MDA-MB-436 cells expressing shTET1 assessed as reduction in PCNA by immunoblot analysis; type: functional, cell-based
[21] = test system: MCF7; test: Effect on human MCF7 cells assessed as increase in TET2 transcription by qRT-PCR analysis; type: functional, cell-based; procedure, shortened: as §3
[22] = test system: MDA-MB-231; test: Downregulation of EZH2 in human MDA-MB-231 cells at 2 uM for 2 days by immunoblot analysis; type: functional, cell-based; conditions: time 2.0 day
[23] = test system: MDA-MB-231; test: Effect on human MDA-MB-231 cells assessed as increase in TET1 transcription by qRT-PCR analysis; type: functional, cell-based; procedure, shortened: as §3
[24] = test system: MDA-MB-436; test: Effect on human MDA-MB-436 cells assessed as apoptotic phenotype by measuring increase in BIM expression level at 2 uM in presence of adriamycin by immunoblot analysis; type: functional, cell-based
Procedure, shortened: (§5)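 Immunoblot of cell lysates after 0.05 µg/ml adriamycin alone, with 2 µM GSK343, or DMSO. α-Tubulin and total H3 used as loading controls.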

[25] = test system: MDA-MB-436; test: Antiproliferative activity against human MDA-MB-436 cells assessed as increase in cell death at 10 uM for 2 days by Guava viacount assay; type: functional, cell-based; conditions: time 2.0 day; procedure, shortened: as §2
[26] = test system: MDA-MB-436; test: Downregulation of EZH2 transcription in human MDA-MB-436 cells at 2 uM for 2 days by immunoblot analysis; type: functional, cell-based; conditions: time 2.0 day
[27] = test system: MDA-MB-231; test: Effect on human MDA-MB-231 cells expressing shTET1 assessed as increase in p53 cascade by immunoblot analysis; type: functional, cell-based
[28] = test system: MDA-MB-231; test: Effect on human MDA-MB-231 cells assessed as apoptotic phenotype by measuring increase in PUMA expression level at 2 uM in presence of adriamycin by immunoblot analysis; type: functional, cell-based; procedure, shortened: as §5
[29] = test system: MCF7; test: Antiproliferative activity in human MCF7 cells assessed as increase in SA-beta-gal positive cells at 2 uM for 5 days by SA-beta-gal staining analysis; type: toxicity, cell-based; conditions: mcf7, 120 h, time 5 day; procedure, shortened: as §1

Measured: Activity

CCCc1cc(C)[nH]c(=O)c1CNC(=O)c1cc(-c2ccnc(N3CCN(C)CC3)c2)cc2c1cnn2C(C)C
Non-Toxic: [2] | [3] | [29]
16.1%: [19]
inactive: [6] | [18] | [20] | [21] | [27]
22.8%: [17]
active: all other assays above
